According to ChEMBL document CHEMBL3861962 (Eur J Med Chem, 2016):

Experiments:
[1] = Drug metabolism in human liver microsomes assessed as formation of N-(6-(2-hydroxyethoxy)-5-(2-hydroxyphenoxy)-2,2'-bipyrimidin-4-yl)-4-(perfluoropropan-2-yl)benzenesulfonamide at 5 uM in presence of NADPH after 30 mins by LC-MS/MS analysis; type: ADME; conditions: 0.5 h
Method in brief: (§1)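 Substrate at 5 μM final in 100 mM potassium phosphate, pH 7.4, incubated with human liver microsomes or baculovirus-expressed recombinant CYP3A4, 2D6 or 2C9. Reaction started with 1 mM NADPH and run 0, 15 and 30 min at 37 °C. Stopped with ice-cold acetonitrile containing labetalol internal standard, then centrifuged. Supernatant analysed by LC-MS/MS on a C18 column at 40 °C. Blank was enzyme without substrate.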

[2] = molecular target: T1, Cytochrome P450 3A4 (Homo sapiens, UniProt P08684); test: Drug metabolism assessed as human recombinant CYP3A4-mediated metabolite formation by measuring parent compound remaining at 5 uM in presence of NADPH after 30 mins by LC-MS/MS analysis; type: ADME; conditions: recombinant enzyme, 0.5 h; method in brief: as §1
[3] = molecular target: T1, Cytochrome P450 3A4; test: Drug metabolism assessed as human recombinant CYP3A4-mediated formation of OH-substituted O-demethyl-4-(1,1,1,2,3,3,3-Heptafluoropropan-2-yl)-N-(6-(2-hydroxyethoxy)-5-(2-methoxyphenoxy)-2,2'-bipyrimidin-4-yl)benzenesulfonamide at 5 uM in presence of NADPH after 30 mins by LC-MS/MS analysis; type: ADME; conditions: recombinant enzyme, 0.5 h; method in brief: as §1
[4] = molecular target: T2, Endothelin receptor type B (Homo sapiens) (UniProt P24530); test: Agonist activity at human recombinant ETB receptor expressed in CHOK1 cells assessed as induction of Ca2+ mobilization at 10 nM by fluorimetric method relative to control; type: functional, cell-based; conditions: CHO-K1
T2 sequence (whole entry): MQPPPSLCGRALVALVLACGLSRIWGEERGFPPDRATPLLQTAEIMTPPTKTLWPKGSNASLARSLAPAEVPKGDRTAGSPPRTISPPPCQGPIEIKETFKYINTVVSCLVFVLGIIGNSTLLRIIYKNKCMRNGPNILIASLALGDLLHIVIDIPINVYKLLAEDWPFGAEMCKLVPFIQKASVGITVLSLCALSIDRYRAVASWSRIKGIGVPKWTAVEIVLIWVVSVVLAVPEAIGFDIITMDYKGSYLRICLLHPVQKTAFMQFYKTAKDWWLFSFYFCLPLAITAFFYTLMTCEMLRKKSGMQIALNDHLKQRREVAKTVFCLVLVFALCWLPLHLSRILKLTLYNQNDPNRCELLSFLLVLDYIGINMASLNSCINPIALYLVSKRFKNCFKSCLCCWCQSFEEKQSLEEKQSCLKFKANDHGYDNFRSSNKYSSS
Method in brief: (§2)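 ETB functional assay run by Cerep in human recombinant CHO-k1 cells at 22 °C with fluorimetric read-out. Test solutions were 1, 10, 100 and 1000 nM. Agonist response is given as % of the control response to 100 nM endothelin-1. For antagonist mode, inhibition is given as % of the control endothelin-1 agonist response, with BQ-788 as reference antagonist.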

[5] = Drug metabolism in human liver microsomes assessed as formation of OH-substituted O-demethyl-4-(1,1,1,2,3,3,3-Heptafluoropropan-2-yl)-N-(6-(2-hydroxyethoxy)-5-(2-methoxyphenoxy)-2,2'-bipyrimidin-4-yl)benzenesulfonamide at 5 uM in presence of NADPH after 30 mins by LC-MS/MS analysis; type: ADME; conditions: 0.5 h
Method in brief: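 Pooled human liver microsomes in 100 mM potassium phosphate, pH 7.4, with test compound at 5 μM final. Reaction started with 1 mM NADPH (final) and run at 37 °C in a shaking water bath for 0, 15 and 30 min. Stopped with an equal volume of ice-cold acetonitrile containing 0.6 μM labetalol as internal standard. Protein was spun out and the supernatant analysed by LC-MS/MS. Blank had no compound.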

[6] = molecular target: T1, Cytochrome P450 3A4; test: Drug metabolism assessed as human recombinant CYP3A4-mediated formation of N-(6-(2-hydroxyethoxy)-5-(2-hydroxyphenoxy)-2,2'-bipyrimidin-4-yl)-4-(perfluoropropan-2-yl)benzenesulfonamide at 5 uM in presence of NADPH after 30 mins by LC-MS/MS analysis; type: ADME; conditions: recombinant enzyme, 0.5 h; method in brief: as §1
[7] = molecular target: T2, Endothelin receptor type B (Homo sapiens); test: Antagonist activity at human recombinant ETB expressed in CHOK1 cells assessed as inhibition of endothelin-1-mediated Ca2+ mobilization at 1 nM by fluorimetric method relative to control; type: functional, cell-based; conditions: CHO-K1; method in brief: as §2
[8] = molecular target: T1, Cytochrome P450 3A4; test: Drug metabolism assessed as human recombinant CYP3A4-mediated formation of 4-(1,1,1,3,3,3-hexafluoro-2-methoxypropan-2-yl)-N-(6-(2-hydroxyethoxy)-5-(2-hydroxyphenoxy)-2,2'-bipyrimidin-4-yl)benzenesulfonamide at 5 uM in presence of NADPH after 30 mins by LC-MS/MS analysis; type: ADME; conditions: recombinant enzyme, 0.5 h; method in brief: as §1
[9] = molecular target: T1, Cytochrome P450 3A4; test: Drug metabolism assessed as human recombinant CYP3A4-mediated formation of 4-(1,1,1,3,3,3-hexafluoro-2-hydroxypropan-2-yl)-N-(6-(2-hydroxyethoxy)-5-(2-methoxyphenoxy)-2,2'-bipyrimidin-4-yl)benzenesulfonamide at 5 uM in presence of NADPH after 30 mins by LC-MS/MS analysis; type: ADME; conditions: recombinant enzyme, 0.5 h; method in brief: as §1
[10] = Drug metabolism in human liver microsomes assessed as formation of 4-(1,1,1,3,3,3-hexafluoro-2-methoxypropan-2-yl)-N-(6-(2-hydroxyethoxy)-5-(2-hydroxyphenoxy)-2,2'-bipyrimidin-4-yl)benzenesulfonamide at 5 uM in presence of NADPH after 30 mins by LC-MS/MS analysis; type: ADME; conditions: 0.5 h; method in brief: as §1
[11] = Drug metabolism in human liver microsomes assessed as formation of 4-(1,1,1,3,3,3-hexafluoro-2-hydroxypropan-2-yl)-N-(6-(2-hydroxyethoxy)-5-(2-methoxyphenoxy)-2,2'-bipyrimidin-4-yl)benzenesulfonamide at 5 uM in presence of NADPH after 30 mins by LC-MS/MS analysis; type: ADME; conditions: 0.5 h; method in brief: as §1

T1 sequence (P08684 whole entry): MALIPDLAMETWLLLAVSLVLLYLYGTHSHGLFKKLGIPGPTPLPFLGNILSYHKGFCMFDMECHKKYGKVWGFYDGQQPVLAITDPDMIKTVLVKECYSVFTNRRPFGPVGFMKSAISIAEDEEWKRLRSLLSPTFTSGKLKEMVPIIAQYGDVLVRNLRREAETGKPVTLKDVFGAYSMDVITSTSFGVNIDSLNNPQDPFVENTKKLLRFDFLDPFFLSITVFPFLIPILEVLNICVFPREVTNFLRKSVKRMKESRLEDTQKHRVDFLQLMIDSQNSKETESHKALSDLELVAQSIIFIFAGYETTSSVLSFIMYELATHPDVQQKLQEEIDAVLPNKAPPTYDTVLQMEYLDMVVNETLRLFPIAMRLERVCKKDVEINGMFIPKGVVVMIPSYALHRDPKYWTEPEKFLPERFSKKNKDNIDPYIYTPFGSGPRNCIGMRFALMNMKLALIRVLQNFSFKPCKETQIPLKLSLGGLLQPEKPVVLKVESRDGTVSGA

| Drug metabolism [1] | Stability [2] [%] | Drug metabolism [3] | Activity [4] [%] | Drug metabolism [5] | Drug metabolism [6] | inhibition [7] [%] | Drug metabolism [8] | Drug metabolism [9] | Drug metabolism [10] | Drug metabolism [11] | SMILES |
| --- | --- | --- | --- | --- | --- | --- | --- | --- | --- | --- | --- |
| Metabolite_Detected | 16.3 | Metabolite_Detected | -1 | Metabolite_Detected | Metabolite_Detected | -5 |  |  |  |  | COc1ccccc1Oc1c(NS(=O)(=O)c2ccc(C(F)(C(F)(F)F)C(F)(F)F)cc2)nc(-c2ncccn2)nc1OCCO |
|  | 19.2 |  | 0 |  |  | 4 | Metabolite_Detected | Metabolite_Detected | Metabolite_Detected | Metabolite_Detected | COc1ccccc1Oc1c(NS(=O)(=O)c2ccc(C(OC)(C(F)(F)F)C(F)(F)F)cc2)nc(-c2ncccn2)nc1OCCO |
